# Experimental data taken from ChEMBL document CHEMBL4138194, “Synthesis of unprecedented steroidal spiro heterocycles as potential antiproliferative drugs” (Eur J Med Chem, 2018).
# How the values were obtained:
# HeLa = assay: Antiproliferative activity against human HeLa cells after 48 hrs by SRB assay; type: functional
# How it was run: (§1)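 Seeded at 2 500 cells/well, per doubling time. Compounds were dissolved in DMSO at 400× the top test concentration and tested in triplicate at dilutions spanning 1–100 µM, starting day 1 after plating, with 0.25% v/v DMSO as control. After 48 h, cells were fixed with cold TCA for 60 min at 4 °C, then SRB-stained. Background-corrected OD was read at 530 nm, and percentage growth was calculated against untreated cells using T0 and end-point OD (NCI formulas).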
# A549 = assay: Antiproliferative activity against human A549 cells after 48 hrs by SRB assay; type: functional; details: A549, 48 h; how it was run: as §1
# WiDr = assay: Antiproliferative activity against human WiDr cells after 48 hrs by SRB assay; type: functional
# How it was run: (§2)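 Plated at 5 000 cells/well, per doubling time. Compounds were dissolved in DMSO at 400× the maximum final concentration and tested in triplicate between 1 and 100 µM for 48 h, beginning day 1 after plating, with 0.25% v/v DMSO as control. Cells were then TCA-fixed for 60 min at 4 °C and SRB-stained. Background-corrected OD was read at 530 nm, and percentage growth was derived against untreated control from start and end OD (NCI formulas).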
# SW1573 = assay: Antiproliferative activity against human SW1573 cells after 48 hrs by SRB assay; type: functional; details: SW1573, 48 h; how it was run: as §1
# T47D = assay: Antiproliferative activity against human T47D cells after 48 hrs by SRB assay; type: functional; how it was run: as §2
# HBL-100 = assay: Antiproliferative activity against human HBL100 cells after 48 hrs by SRB assay; type: functional; details: HBL-100, 48 h; how it was run: as §1
# [1] = Cytotoxicity against human hTERT-BJ cells assessed as cell growth inhibition after 48 hrs SRB assay; type: cell-based
# How it was run: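 BJ-hTert cells were seeded at 10 000/well and exposed from day 1 for 48 h to compounds in triplicate across 1–100 µM. DMSO stocks were 400× the top concentration, with a 0.25% v/v DMSO control. Cells were fixed with ice-cold TCA for 60 min at 4 °C and SRB-stained. Background-corrected OD was read at 530 nm, and percentage growth was computed relative to untreated cells using T0 and final OD (NCI formulas).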
SMILES,GI50 (HeLa) [µM],GI50 (A549) [µM],GI50 (SW1573) [µM],GI50 (T47D) [µM],GI50 (WiDr) [µM],GI50 (HBL-100) [µM],GI50 at 48 h [1] [µM]
CCCCNC(=S)NC[C@]1(O)CC[C@H]2[C@@H]3CC[C@H]4C[C@@H](O)CC[C@]4(C)[C@H]3CC[C@@]21C,14,12,9.4,5.8,4.5,13,
COC(=O)NC[C@]1(O)CC[C@H]2[C@@H]3CCc4cc(O)ccc4[C@H]3CC[C@@]21C,3.5,6.8,5.9,4.3,4.9,4,
C[C@]12CC[C@H](O)C[C@@H]1CC[C@@H]1[C@@H]2CC[C@@]2(C)[C@H]1CC[C@@]21CNC(=O)O1,4,3.7,6,4.5,3.8,10,< 1
C[C@]12CC[C@H](O)C[C@@H]1CC[C@@H]1[C@@H]2CC[C@@]2(C)[C@H]1CC[C@@]2(O)CN=[N+]=[N-],> 100,> 100,> 100,> 100,> 100,> 100,
C[C@]12CC[C@H](O)C[C@@H]1CC[C@@H]1[C@@H]2CC[C@@]2(C)[C@H]1CC[C@@]2(O)CNC(=S)NC1CCCCC1,21,16,15,18,18,18,
C[C@]12CC[C@@H]3c4ccc(O)cc4CC[C@H]3[C@@H]1CC[C@@]2(O)CNC(=S)Nc1ccccc1,6.3,9.8,21,5.7,4.5,15,
COC(=O)NC[C@]1(O)CC[C@H]2[C@@H]3CC[C@H]4C[C@@H](O)CC[C@]4(C)[C@H]3CC[C@@]21C,70,38,92,41,39,99,
C[C@]12CC[C@H](O)C[C@@H]1CC[C@@H]1[C@@H]2CC[C@@]2(C)[C@H]1CC[C@@]2(O)CNC(=S)Nc1ccccc1,27,29,27,34,17,27,
C[C@]12CC[C@H](O)C[C@@H]1CC[C@@H]1[C@@H]2CC[C@@]2(C)[C@H]1CC[C@@]2(O)CN,22,17,19,21,25,20,
C[C@]12CC[C@@H]3c4ccc(O)cc4CC[C@H]3[C@@H]1CC[C@@]2(O)CN,27,39,43,30,22,34,
CCCCNC(=S)NC[C@]1(O)CC[C@H]2[C@@H]3CCc4cc(O)ccc4[C@H]3CC[C@@]21C,4.2,4.8,15,3.9,4.4,7.2,
C[C@]12CC[C@H](O)CC1=CC[C@@H]1[C@@H]2CC[C@]2(C)C(c3cccnc3)=CC[C@@H]12 [ABIRATERONE],7.9,95,85,24,42,> 100,4.5
C[C@]12CC[C@H](O)CC1=CC[C@@H]1[C@@H]2CC[C@]2(C)C(n3cnc4ccccc43)=CC[C@@H]12 [GALETERONE],5.3,3.9,3.9,2.1,2.7,10,5

# Now those with a lower GI50 (HeLa), led by results:
GI50 (HeLa) [µM],GI50 (A549) [µM],GI50 (SW1573) [µM],GI50 (T47D) [µM],SMILES,GI50 (WiDr) [µM],GI50 (HBL-100) [µM],GI50 at 48 h [1] [µM]
3.3,2.6,3.4,2.6,C[C@]12CC[C@@H]3c4ccc(O)cc4CC[C@H]3[C@@H]1CC[C@@]21CN=C(Nc2ccccc2)O1,2.6,4.4,1.4
3.3,4.5,14,3.9,C[C@]12CC[C@@H]3c4ccc(O)cc4CC[C@H]3[C@@H]1CC[C@@]2(O)CNC(=S)NC1CCCCC1,2.8,5.1,
2.9,13,29,4.1,C[C@]12CC[C@@H]3c4ccc(OCc5ccccc5)cc4CC[C@H]3[C@@H]1CC[C@@]2(O)CN=[N+]=[N-],2.4,22,
2.1,1.4,2.2,0.45,CCCCNC1=NC[C@@]2(CC[C@H]3[C@@H]4CCc5cc(O)ccc5[C@H]4CC[C@@]32C)O1,0.34,2.9,< 1
1.6,1.4,1.2,1.2,CCCCNC1=NC[C@@]2(CC[C@H]3[C@@H]4CC[C@H]5C[C@@H](O)CC[C@]5(C)[C@H]4CC[C@@]32C)O1,0.87,2.1,< 1
1.6,1.5,1.5,1.2,C[C@]12CC[C@H](O)C[C@@H]1CC[C@@H]1[C@@H]2CC[C@@]2(C)[C@H]1CC[C@@]21CN=C(NC2CCCCC2)O1,0.96,2,1.2
1.3,5.4,18,4.4,C[C@]12CC[C@@H]3c4ccc(O)cc4CC[C@H]3[C@@H]1CC[C@@]21CNC(=O)O1,9.2,6.3,
1.3,1.1,1.5,0.71,C[C@]12CC[C@@H]3c4ccc(O)cc4CC[C@H]3[C@@H]1CC[C@@]21CN=C(NC2CCCCC2)O1,0.34,1.5,< 1
